Screening results deposited in PubChem BioAssay by Broad Institute.
A selection: hits, their analogues and other compounds. The true share with any hit is near 4.3%.
CAL PDZ FP-1 = blocks peptide binding to the human CAL PDZ domain; Q9HD26; 0.92% of 300,000 active; inhibition, % at 24.9 µM; purified CAL PDZ, TMR-peptide fluorescence polarization, 1 h;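 active = mean inhibition of at least 30% with at least half of replicates also reaching 30%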;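 note: 0% = DMSO neutral control and 100% = excess unlabeled competitor peptide PRC23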
CAL PDZ FP-2 = blocks peptide binding to human CAL PDZ domain; Q9HD26; purified CAL PDZ, TMR-peptide fluorescence polarization, 1 h; inhibition, % at 20 µM; 0.02% of 330,000 active;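 active = highest replicate inhibition of at least 40%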;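 note: plate controls were DMSO neutral control wells for no effect and unlabeled competitor peptide control wells for full effect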
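System: tagged CAL PDZ domain. Schedule: 1 h room-temperature incubation prior to read. Signal: fluorescence polarization (mP). Measure: percent inhibition from loss of millipolarization.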
Rtt109 HAT inh = inhibitors of Candida albicans Rtt109/Vps75 histone acetyltransferase; Q5AAJ8; purified Rtt109/Vps75, ThioGlo CoA-SH fluorescence, 4 h; inhibition, % at 34.9 µM; 0.16% of 330,000 active; AID 540336;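 active = inhibition of at least 50% in every replicate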
Target sequence (Q5AAJ8 whole entry, looked up): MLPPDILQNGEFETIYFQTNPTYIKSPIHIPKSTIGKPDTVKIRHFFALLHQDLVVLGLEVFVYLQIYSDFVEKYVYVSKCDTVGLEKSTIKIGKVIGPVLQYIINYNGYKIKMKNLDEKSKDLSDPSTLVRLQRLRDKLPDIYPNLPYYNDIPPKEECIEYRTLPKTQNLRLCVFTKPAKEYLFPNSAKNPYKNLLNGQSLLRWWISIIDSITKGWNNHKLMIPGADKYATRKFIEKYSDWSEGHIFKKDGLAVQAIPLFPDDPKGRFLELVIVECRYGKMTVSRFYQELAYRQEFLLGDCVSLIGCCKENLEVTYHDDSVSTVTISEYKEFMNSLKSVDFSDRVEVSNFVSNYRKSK
Dyrk1A ADPGlo = inhibitors of rat Dyrk1A kinase. Q63470. ADP-Glo luminescence, NFATc1 peptide. inhibition, % at 12.5 µM. 0.43% of 310,000 active. AID 504441; in the data active = inhibition above about 50%;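 note: plate controls were vehicle with enzyme for no effect and no enzyme for full effect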
ALR inh = inhibitors of human sulfhydryl oxidase ALR; P55789; purified ALR, DTT oxidation, H2O2 HRP-luminol luminescence; inhibition, % (test concentration not listed); 3.8% of 290,000 active; AID 485317;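 active = mean replicate inhibition above about 79%, with every replicate also reaching it, limit read from the data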
Target sequence (P55789 whole entry, looked up): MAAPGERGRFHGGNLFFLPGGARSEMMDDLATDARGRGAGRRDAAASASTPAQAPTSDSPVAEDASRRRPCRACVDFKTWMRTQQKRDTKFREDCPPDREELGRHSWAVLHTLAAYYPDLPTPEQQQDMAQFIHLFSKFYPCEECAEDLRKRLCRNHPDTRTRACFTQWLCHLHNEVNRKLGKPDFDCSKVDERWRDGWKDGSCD
* = called active by the depositor; u = inconclusive; x = not tested or not shown; ! = repeats disagree.

SMILES	CAL PDZ FP-1	CAL PDZ FP-2	Rtt109 HAT inh	Dyrk1A ADPGlo	ALR inh
COc1ccc(Cc2nnc(N/N=C/c3ccc(N(C)C)cc3)[nH]c2=O)cc1OC	-2.3	-2.6	6.1	-1.7	98.8*
COc1ccc(C2CC23N=C(c2ccccc2)OC3=O)cc1 (stereo not drawn)	-4.4	-0.8	-2.7	-1.1	96.8*
Cc1ccn2c(-c3n[nH]c(=S)n3C)c(C)nc2c1	-6.2	0.1	-5.3	12.3	95.2*
Cc1ccc(OCCC(=O)OCC(=O)NC(=O)NC2CCCCC2)cc1	10.1	1.1	9.9	2.2	23.3
CCc1cc(=O)oc2c(C)c(OCC(=O)NCCCN3CCCC3=O)ccc12	9.5	-1.8	25.2	x	0.9
Cc1ccc(S(=O)(=O)N(C)C)cc1NC(=O)C(C)N(C)Cc1sccc1C (stereo not drawn)	-1.2	-2.1	-3.4	-0.4	x
Cc1cc(NC(=O)CCC(=O)N(Cc2ccco2)C(C(=O)NC2CCCCC2)c2ccccc2)no1 (stereo not drawn)	39.1*	-1.1	0.5	1.2	-5.1
Cc1csc(NC(=O)CSc2[nH]c(=O)ncc2C)n1	-2.5	-2.3	-0.4	7.1	99.1*
Cc1ccc(S(=O)(=O)N2CCOCC2)cc1NC(=O)CSc1nccn1C	-0.1	-0.1	-0.1	2.9	x
C#CCOCCOCCOCCNc1nc(N2CCN(C(=O)CCCCCCCCCCNC(=O)[C@H]([C@@H](C)CC)n3cc(CCCCCN)nn3)CC2)nc(N2CCN(C(=O)CCCCCCCCCCNC(=O)[C@H](CO)n3cc(CCCCCN)nn3)CC2)n1	-2.7	-2.2	-13.3	54.9*	-9.6
CCOP(=O)(OCC)C(Nc1ccc(OC)cc1)c1ccco1 (stereo not drawn)	x	-0.1	-0.5	0.0	94.9*
COc1ccc(NC(=O)CSc2nnc(-c3ccoc3C)n2CCc2ccccc2)cc1	102.6*	x	5.1	3.7	-27.1
NNC(=O)C1c2ccccc2Oc2ccccc21	-0.1	-2.0	x	-0.7	-5.8
C=CCn1c(=NC(=O)c2ccc(S(=O)(=O)N3CCc4ccccc4C3)cc2)sc2cc(S(N)(=O)=O)ccc21	5.8	-0.6	-8.7	7.3	-2.1
CCN(CCNC(=O)C1CCN(Cc2nc(-c3ccc(Cl)cc3)oc2C)CC1)c1ccccc1	-1.3	0.0	8.5	-0.6	98.3*
COc1cccc(C2c3[nH]c4ccccc4c3C[C@H]3C(=O)N(c4ccccc4C(=O)NCCCN4CCOCC4)C(=O)N23)c1 (stereo partly drawn)	-5.0	0.0	14.3	4.2	98.5*
Cc1nc(-c2ccccc2)sc1-c1n[nH]c(=S)n1C	0.9	-2.2	x	4.2	92.0*
Cc1cc(C)cc(C(=O)Oc2coc(CSc3nnc(NC(=O)C4CC4)s3)cc2=O)c1	-7.7	-0.8	-10.5	-3.8	x
CC1(C)Cc2c(C#N)c(NCCCO)nc(-c3ccccc3)c2CO1	x	0.2	-14.8	9.2	3.6
Cc1oc(-c2ccccc2)nc1CS(=O)CC(=O)O (stereo not drawn)	x	-0.1	-0.6	2.0	x
Cn1cnnc1SCC(=O)Nc1ccc(Oc2ccccc2)cc1	x	-1.1	0.5	x	1.2
COc1ccc(NC(C)=O)cc1NC(=O)C1CCCN1C(=O)c1cccs1 (stereo not drawn)	48.1*	-0.6	-5.1	-2.8	x
S=C(NCCN1CCOCC1)Nc1ccc(Cl)cc1Cl	-2.4	-0.1	-3.9	-8.6	94.7*
Nc1nc(SCc2ccccc2)c2ncn(C3OC(CO)C(O)C3O)c2n1 (stereo not drawn)	-0.4	-0.4	2.4	x	x
CC(C)Cn1[nH]c2c3c(ccc2c1=O)C(=O)c1ccccc1C3=O	-3.0	4.1	-11.5	1.9	1.9
SMILES	CAL PDZ FP-1	CAL PDZ FP-2	Rtt109 HAT inh	Dyrk1A ADPGlo	ALR inh
Cc1cc(C(=O)C(=O)NC(C)C)c(C)n1-c1ccc([N+](=O)[O-])cc1	-2.5	-1.9	-1.4	2.9	-12.6
COc1ccc(C(=O)COC(=O)CSCc2c(C)noc2C)cc1OC	9.2	-1.8	8.6	-7.1	97.7*
O=C(COC(=O)/C=C/c1ccc(S(=O)(=O)N2CCOCC2)cc1)Nc1ccccc1F	x	-0.3	3.0	x	21.2
O=C(CSC1=N/C(=C/c2ccc(Cl)c(Cl)c2)C(=O)N1c1ccccc1F)NC1CC1	-0.7	-0.9	2.1	-4.4	8.6
NC(=O)c1ccc(NS(=O)(=O)c2ccc(Br)s2)cc1	-1.9	-0.6	0.7	x	-1.3
CC(Sc1ncccn1)C(=O)Nc1ccc2c(c1)OCO2 (stereo not drawn)	-0.8	0.5	-8.1	x	x
Cc1ccn2c(C(=O)N/N=C/c3ccc(Cl)cc3)c(C)nc2c1	5.9	-1.4	-1.7	-2.0	x
CN1CCc2cc(O)c(O)cc2C(c2ccccc2)C1 (stereo not drawn)	-5.9	0.7	7.1	9.9	x
CC(C)(C)[C@H]1COC(=O)CCCC/C=C\C[C@H](CC(=O)N(CCO)Cc2ccccc2)C(=O)N1	105.9*	-0.7	-5.3	1.7	x
O=C(CSc1nnc(Cc2ccccc2)n1-c1ccccc1)NNC(=O)Cc1ccccc1	x	-2.8	-2.2	-6.1	98.3*
Fc1ccc(CN2CC[C@H]3C=CCc4cccc(c43)C2)cc1	-2.7	-0.6	0.2	-8.5	-12.2
O=C(NCCc1nnc2ccc(NCc3cccnc3)nn12)c1ccccc1F	-4.3	0.4	0.7	x	-2.8
COc1ccc(NC(=O)CN2CCC(C(N)=O)(N3CCCCC3)CC2)c(OC)c1	1.5	-0.5	5.6	2.8	-6.2
CSc1nsc(SCC(=O)Nc2ccccc2F)n1	-2.2	-3.3	5.5	5.3	58.6
O=C(Nc1ccccc1Cl)N1CCN(c2ccc3nnc(-c4ccccc4)n3n2)CC1	57.0*	-4.7	5.7	12.6	x
O=C(c1ccc2c(c1)C(=O)N(Cc1ccco1)C2O)N1CCOCC1 (stereo not drawn)	-3.2	-0.7	-12.1	-8.6	87.1*
CN(CC1COc2ccccc2O1)C(=O)c1ccc(N(C)C)cc1 (stereo not drawn)	1.8	-4.4	-2.9	-1.0	89.5*
CSc1nnc(-c2sc(-c3ccccc3)nc2C)n1C	-2.0	0.0	4.2	-7.7	1.7
COc1ccc(NC(=O)CSc2nnc(C)c3ccccc23)cc1	x	-1.2	u	5.7	99.4*
O=C(CCS(=O)(=O)c1cccs1)Nc1ccc(C(=O)NC2CCCC2)cc1	1.1	1.0	2.8	-0.4	-4.6
O=C(Nc1ncccn1)c1ccc(C(F)(F)F)cc1	-3.4	0.0	-0.4	-1.6	97.2*
CC(Oc1ccc(Cl)cc1)C(=O)N(C)CC(=O)Nc1ccc(N2CCOCC2)cc1 (stereo not drawn)	-3.4	-2.7	-0.2	-4.1	92.6*
C/C(=N\NC(=O)c1cc(C)oc1C)c1ccc(N2CCOCC2)cc1	1.2	-1.0	-2.3	-2.1	82.6*
CC(=O)Nc1ccc(N(C(=O)Cn2nnc3ccccc32)C(C(=O)NC2CCCC2)c2ccc(O)c(O)c2)cc1 (stereo not drawn)	2.1	-0.1	x	2.3	92.5*
CSCCC(NC(=O)c1ccccc1Br)C(=O)NNC(=O)C1COc2ccccc2O1 (stereo not drawn)	x	0.0	-8.3	5.0	x
O=C(CC1SC(=O)N(c2ccccc2)C1=O)Nc1ccccc1 (stereo not drawn)	13.7	-1.6	-0.6	-1.7	97.6*
CC(C)Oc1cccc(C(=O)N/N=C/c2coc3ccccc3c2=O)c1	-5.2	-5.1	1.4	7.4	97.5*
COCCNC(=O)/C(C#N)=C/c1ccc(O)cc1	-0.3	0.4	-1.8	x	87.3*
